MT stabilizer – microtubule stabilizers in HeLa cells; actives 0.83% (n = 200,000); HeLa tubulin immunostaining HCS, 24 h; share of cells brighter than vehicle mean+2SD; % tubulin-high responders, % at 10 µM;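 active means plate Z-score above 3 for both tubulin-high and condensed-nucleus cell shares, with cell loss under 80%, at 10 µM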;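 further: anti alpha tubulin signal scored within the nucleus-defined area of each cell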
L major viab – reduces viability of Leishmania major promastigotes. actives 9% (n = 200,000). resazurin fluorescence viability. inhibition, % at 10 µM; in the data active means inhibition above about 50%;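 further: promastigotes grown with compound for 44 hours at 28 °C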
BaF3 tox – parental Ba/F3 viability inhibition as JAK2V617F counter-screen. CellTiter-Glo ATP luminescence. AID 1486. actives 1.1% (n = 220,000). inhibition, % at 5.6 µM;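 active means inhibition above a per-campaign cutoff, the mean inhibition of all tested compounds plus 3 SD, cut at about 27% in these data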;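 further: 0% = DMSO wells and 100% = JAK Inhibitor I control wells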
b-catenin transl – beta-catenin nuclear translocation modulation; HeLa beta-catenin nuclear translocation, immunofluorescence imaging; nuclear translocation activity, % at 5 µM; actives 0.3% (n = 190,000);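 active means nuclear translocation activity above 50% at 5 µM, with a well cell count of 50 or more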;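 further: per-cell ratio of nuclear to cytoplasmic median beta-catenin stain intensity; plate controls were DMSO negative control for no effect and GSK-3 inhibitor IX positive control for full effect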
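Test system: human HeLa cells, native beta-catenin. Compound dosing: 5 µM primary single dose, 0.1% DMSO, 0.02–20 µM confirmation series. Incubation: compound exposure 24 h at 37°C. Detection: beta-catenin immunostaining with DAPI counterstain, 20x imaging, 6 fields/well. Read-out basis: Nuclear/cytoplasmic beta-catenin signal ratio, % activation.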
APP transl inh – APP translation inhibition. SH-SY5Y APP 5'UTR-luciferase reporter, luminescence. AID 1285. inhibition, % at 2 µM. actives 0.82% (n = 190,000);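 active means inhibition above a set limit, derived from the sample mean plus 3 SD, cut at about 45% in these data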
Ba/F3 V617F tox – lowers viability of Ba/F3 cells expressing EpoR and JAK2V617F; inhibition, % at 5.6 µM; ATP luminescence; actives 1.1% (n = 220,000);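 active means inhibition above the campaign mean plus 3 SD over all tested compounds, cut at about 24% in these data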;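 further: cytokine-independent growth of Ba/F3 cells driven by EpoR plus mutant JAK2; 0% = DMSO-treated cells and 100% = JAK inhibitor I control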
The depositor's hits bear a star; · = no result shown. An excerpt weighted towards active compounds, which were near 9.6% of everything screened.

SMILES	MT stabilizer	L major viab	BaF3 tox	b-catenin transl	APP transl inh	Ba/F3 V617F tox
c1ccc(-c2csc3ncnc(NCC4COc5ccccc5O4)c23)cc1 (configuration not stated)	2	17	71*	-1	19	72*
Cc1ccc(NC(=O)C[n+]2cc(-c3ccc(C)cc3)n3c2CCC3)cc1	·	·	-1	-2	·	-4
CCN(CC)CCN(C(=O)c1ccc2c(c1)CCCC2)c1nc2ccc(F)cc2s1	3	35	3	0	-7	-2
CCCOc1ccc2oc(=O)c3c(c2c1)CCCN3C(=O)CN(C)Cc1ccccc1	2	58*	2	0	10	-1
COc1cccc([C@@H]2Oc3ccc(OC)cc3C(=O)[C@H]2O)c1	2	14	1	·	-146	-2
CCOc1ccc2[nH]c(=O)c(CN(Cc3ccccc3OC)C(=O)c3ccccc3)cc2c1	24*	18	5	-2	6	-1
Oc1ccc(-c2csc(-c3cccnc3)n2)c(O)c1	12*	5	18	25	-71	4
CCCCCC(=O)NNC(=S)NC(=O)c1ccccc1[N+](=O)[O-]	4	-2	3	-1	-2	-1
CCN(CC)CC(O)COCCC12CC3CC(CC(C3)C1)C2 (configuration not stated)	1	93*	6	·	12	-1
Cc1ccc(-n2c(SCC(=O)NC3CCS(=O)(=O)C3)nc3ccccc3c2=O)cc1 (configuration not stated)	0	0	5	-1	2	1
Oc1c(CN2CCOCC2)cc(-c2ccccc2)cc1CN1CCOCC1	1	4	3	·	-28	-1
N=c1n(Cc2ccc(Cl)cc2)c2ccccc2n1CC(O)COc1ccccc1 (configuration not stated)	21*	100*	36*	6	-6	12
CCCn1nc(NC(=O)c2cccs2)c2cc3cccc(C)c3nc21	·	·	0	3	·	-1
O=C(CNC(=O)c1ccccc1)OCc1cc(=O)n2cc(Br)ccc2n1	4	7	2	-2	-7	-5
O=C(N/N=C/c1cc(Br)ccc1O)c1cccc(N2CCCC2=O)c1	3	100*	2	-1	34	2
O=C(C[n+]1ccc(/C=N/O)cc1)N(Cc1ccccc1)Cc1ccccc1	3	-1	9	0	-4	2
Oc1ccccc1OCc1nc2ccccc2s1	4	6	3	1	-154	7
CCC1=Nc2cc(C(=O)NCc3ccco3)ccc2Sc2ccc(C)cc21	4	67*	84*	74*	94*	86*
COC(OC)C12c3ccccc3C(c3ccccc31)C1C(=O)N(c3cccnc3)C(=O)C12 (configuration not stated)	3	7	6	0	-19	-1
CC(=O)CCc1ccc2oc(C(=O)O)c(C)c2c1	3	-2	1	·	-7	-5
O=C(NCc1ccc(Cl)cc1)C(=O)c1c[nH]c2ccccc12	2	-8	3	-2	-11	3
CCCCN(C(=O)Cc1cccs1)c1nnc(-c2cccnc2)s1	3	21	-1	-1	-10	-4
O=C(Nc1nnc(C2CC2)s1)C1Cc2ccccc2CN1S(=O)(=O)c1cccs1 (configuration not stated)	2	17	-1	-2	-28	-2
O=C(c1cccs1)N1CCN(C2CCN(Cc3ccccc3)CC2)CC1	2	91*	2	·	-2	4
Cc1ccc(/C=N/n2c(C)nc3ccccc3c2=O)s1	7	2	0	4	-28	1
SMILES	MT stabilizer	L major viab	BaF3 tox	b-catenin transl	APP transl inh	Ba/F3 V617F tox
O=C(/C=C/c1ccc(O)cc1)c1ccc(NC2=C(N3CCCCC3)C(=O)c3ccccc3C2=O)cc1	16	99*	2	2	-22	2
Cc1ccccc1N=CC=C1OC(C)(C)C(C)(C)O1	3	3	5	0	7	0
O=C(CNc1cccc([N+](=O)[O-])c1)N/N=C/c1ccc([N+](=O)[O-])o1	3	100*	6	1	10	3
Cc1ccc(OCC(=O)N/N=C/C=C/c2ccco2)cc1	2	76*	2	2	-16	2
COc1ccc(OCCOCC(O)CN2CCOCC2)cc1 (configuration not stated)	2	-4	-2	-2	6	-6
Cc1cccc(Nc2ncnc3ccccc23)c1	2	88*	0	-1	-21	-1
N#Cc1nc(Cc2cccc3ccccc23)oc1N1CCOCC1	1	29	3	4	-9	1
CCNC(=O)COC(=O)Cc1ccc(Cl)cc1Cl	4	-10	7	0	8	2
S=C(Nc1ccccc1)Nc1ccc(OCc2ccc(Cl)cc2Cl)cc1	2	18	1	-5	70*	-2
COC(=O)c1ccccc1NC(=O)N[C@@H](C)C(=O)OC	4	-2	-1	-1	76*	-3
Cc1ccc(C(c2c(C)[nH][nH]c2=O)c2c(C)[nH][nH]c2=O)cc1[N+](=O)[O-]	2	58*	7	-1	12	-2
COc1ccc(C(C(=O)NC(C)(C)C)N(Cc2cccs2)C(=O)CCC(=O)Nc2cc(C)on2)cc1 (configuration not stated)	4	97*	5	6	-8	1
COc1ccccc1CC(Cc1nc2ccccc2[nH]1)c1nc2ccccc2[nH]1 (configuration not stated)	3	98*	3	-1	19	-3
OCCNCCOc1ccccc1-c1ccccc1	3	1	4	-3	-12	3
CCCCC(=O)Nc1ccc(C(=O)NNC(=S)NC(=O)c2ccco2)cc1	5	6	2	1	-9	-2
COc1ccc(Cc2nnc(N/N=C/c3ccc(Br)cc3)[nH]c2=O)cc1OC	·	·	1	1	·	-3
CC(C)(C)c1ccc(OCC(=O)N/N=C/c2ccc(N3CCOCC3)cc2)cc1	3	0	-2	-1	4	-4
N#CC1=C(N)Nc2nc3ccccc3n2C1c1ccc(Cl)cc1 (configuration not stated)	2	77*	10	1	0	4
Cc1cccc(Cc2c(C)nc3nc(SCC(=O)NCc4ccco4)nn3c2C)c1	20*	0	0	1	-5	1
CN(C)c1oc(-c2ccccc2Cl)nc1P(=O)(c1ccccc1)c1ccccc1	3	96*	5	0	-1	-1
CCOC(=O)c1c(NCC2CCCO2)c2ccccc2[nH]c1=O (configuration not stated)	1	4	5	-3	4	5
OC1(c2cccc(C(F)(F)F)c2)CCN(c2ncnc3c2[nH]c2ccccc23)CC1	6	98*	9	·	-18	0
N#C/C(=C/c1ccc(N2CCOCC2)o1)c1ccc(Cl)cc1	48*	15	56*	0	-10	47*
